Data as given in ChEMBL document CHEMBL5661979, “Pharmacological inhibition of BMK1 suppresses tumor growth through promyelocytic leukemia protein” (Cancer Cell, 2010).

Tests used:
[1] = target: Hepatocyte growth factor receptor (Homo sapiens, UniProt P08581); assay: Inhibition of MET in human HeLa cells lysate at 2 uM pre incubated for 15 mins followed by ATP acyl phosphate probe addition and measured after 10 mins by LC-MS/MS analysis relative to control; type: subcellular; conditions: time 25.0 min
[2] = target: T1, EKC/KEOPS complex subunit TP53RK (Homo sapiens) (UniProt Q96S44); assay: Inhibition of PRPK in human HeLa cells lysate at 50 uM pre incubated for 15 mins followed by ADP acyl phosphate probe addition and measured after 10 mins by LC-MS/MS analysis relative to control; type: subcellular; conditions: time 25.0 min
T1 sequence (whole entry): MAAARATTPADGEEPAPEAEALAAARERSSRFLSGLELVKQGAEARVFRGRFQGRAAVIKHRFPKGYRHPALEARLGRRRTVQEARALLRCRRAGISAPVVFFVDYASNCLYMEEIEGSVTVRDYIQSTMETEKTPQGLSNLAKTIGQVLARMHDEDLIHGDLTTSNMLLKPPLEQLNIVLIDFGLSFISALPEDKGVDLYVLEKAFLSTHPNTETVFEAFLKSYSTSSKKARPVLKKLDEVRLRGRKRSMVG

[3] = target: Dual specificity mitogen-activated protein kinase kinase 3 (Homo sapiens, UniProt P46734); assay: Inhibition of MAP2K3 in human HeLa cells lysate pre incubated for 15 mins followed by ADP acyl phosphate probe addition and measured after 10 mins by LC-MS/MS analysis; type: subcellular
[4] = Inhibition of MST4/YSK1 in human HeLa cells lysate pre incubated for 15 mins followed by ADP acyl phosphate probe addition and measured after 10 mins by LC-MS/MS analysis; type: subcellular
[5] = target: T2, Serine/threonine-protein kinase 3 (Homo sapiens) (UniProt Q13188); assay: Inhibition of MST2 in human HeLa cells lysate at 50 uM pre incubated for 15 mins followed by ADP acyl phosphate probe addition and measured after 10 mins by LC-MS/MS analysis relative to control; type: subcellular; conditions: time 25.0 min
T2 sequence (whole entry): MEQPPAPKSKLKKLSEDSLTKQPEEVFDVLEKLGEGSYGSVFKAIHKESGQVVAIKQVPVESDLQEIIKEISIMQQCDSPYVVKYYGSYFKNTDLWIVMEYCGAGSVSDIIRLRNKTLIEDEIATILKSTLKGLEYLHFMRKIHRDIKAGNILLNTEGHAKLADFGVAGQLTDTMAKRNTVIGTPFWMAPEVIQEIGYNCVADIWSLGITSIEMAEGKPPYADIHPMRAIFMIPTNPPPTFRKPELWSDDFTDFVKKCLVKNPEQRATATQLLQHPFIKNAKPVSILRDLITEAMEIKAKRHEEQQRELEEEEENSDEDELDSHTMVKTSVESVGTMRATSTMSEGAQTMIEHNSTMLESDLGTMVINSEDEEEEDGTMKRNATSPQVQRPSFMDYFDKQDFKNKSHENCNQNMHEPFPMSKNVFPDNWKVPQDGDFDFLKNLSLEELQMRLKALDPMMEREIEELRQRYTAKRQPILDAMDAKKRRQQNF

RPS6KA1/RPS6KA2/RPS6KA3 = RPS6KA1/RPS6KA2/RPS6KA3 (Homo sapiens, UniProt P51812+Q15349+Q15418); assay: Inhibition of RSK1/2/3 in human HeLa cells lysate at 10 uM pre incubated for 15 mins followed by ATP acyl phosphate probe addition and measured after 10 mins by LC-MS/MS analysis relative to control; type: subcellular; conditions: time 25.0 min
Sequence of RPS6KA1/RPS6KA2/RPS6KA3 (P51812 whole entry, looked up): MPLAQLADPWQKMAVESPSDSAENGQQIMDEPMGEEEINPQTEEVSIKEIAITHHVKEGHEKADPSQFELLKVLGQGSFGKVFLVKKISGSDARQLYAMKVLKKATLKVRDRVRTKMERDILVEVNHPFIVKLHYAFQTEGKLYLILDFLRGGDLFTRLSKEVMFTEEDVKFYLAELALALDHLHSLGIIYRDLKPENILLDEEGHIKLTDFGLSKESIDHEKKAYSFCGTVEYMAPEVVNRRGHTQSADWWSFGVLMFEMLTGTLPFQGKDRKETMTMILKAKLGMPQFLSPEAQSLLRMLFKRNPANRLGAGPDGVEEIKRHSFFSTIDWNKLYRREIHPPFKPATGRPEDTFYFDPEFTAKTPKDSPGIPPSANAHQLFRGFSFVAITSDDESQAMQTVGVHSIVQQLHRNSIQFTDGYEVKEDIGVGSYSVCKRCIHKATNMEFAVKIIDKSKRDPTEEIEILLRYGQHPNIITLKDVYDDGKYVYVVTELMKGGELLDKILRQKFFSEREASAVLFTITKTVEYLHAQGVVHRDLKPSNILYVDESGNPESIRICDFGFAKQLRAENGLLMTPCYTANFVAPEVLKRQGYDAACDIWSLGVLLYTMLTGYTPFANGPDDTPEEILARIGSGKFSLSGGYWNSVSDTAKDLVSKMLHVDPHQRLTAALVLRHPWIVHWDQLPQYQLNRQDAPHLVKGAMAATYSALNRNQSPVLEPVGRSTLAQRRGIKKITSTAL
Sequence of RPS6KA1/RPS6KA2/RPS6KA3 (Q15349 whole entry, looked up): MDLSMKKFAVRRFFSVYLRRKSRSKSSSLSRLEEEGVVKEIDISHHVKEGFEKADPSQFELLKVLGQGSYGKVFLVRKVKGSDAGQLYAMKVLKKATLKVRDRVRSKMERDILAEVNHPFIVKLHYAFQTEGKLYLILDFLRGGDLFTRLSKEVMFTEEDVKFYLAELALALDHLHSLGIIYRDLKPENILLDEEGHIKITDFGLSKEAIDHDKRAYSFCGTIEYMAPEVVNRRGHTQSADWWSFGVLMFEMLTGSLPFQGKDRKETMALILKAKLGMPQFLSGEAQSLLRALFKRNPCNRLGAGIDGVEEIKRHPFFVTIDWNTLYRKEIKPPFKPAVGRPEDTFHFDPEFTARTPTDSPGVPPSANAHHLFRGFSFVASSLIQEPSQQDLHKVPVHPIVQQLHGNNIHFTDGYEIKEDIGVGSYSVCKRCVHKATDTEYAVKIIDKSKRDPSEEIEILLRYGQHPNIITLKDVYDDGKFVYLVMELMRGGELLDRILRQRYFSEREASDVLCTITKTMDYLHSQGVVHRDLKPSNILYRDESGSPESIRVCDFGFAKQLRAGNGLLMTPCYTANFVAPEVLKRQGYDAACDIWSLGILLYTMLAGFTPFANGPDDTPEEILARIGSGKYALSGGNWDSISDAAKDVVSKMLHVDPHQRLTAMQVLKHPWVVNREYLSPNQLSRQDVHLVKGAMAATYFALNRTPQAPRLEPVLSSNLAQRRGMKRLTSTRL
Sequence of RPS6KA1/RPS6KA2/RPS6KA3 (Q15418 whole entry, looked up): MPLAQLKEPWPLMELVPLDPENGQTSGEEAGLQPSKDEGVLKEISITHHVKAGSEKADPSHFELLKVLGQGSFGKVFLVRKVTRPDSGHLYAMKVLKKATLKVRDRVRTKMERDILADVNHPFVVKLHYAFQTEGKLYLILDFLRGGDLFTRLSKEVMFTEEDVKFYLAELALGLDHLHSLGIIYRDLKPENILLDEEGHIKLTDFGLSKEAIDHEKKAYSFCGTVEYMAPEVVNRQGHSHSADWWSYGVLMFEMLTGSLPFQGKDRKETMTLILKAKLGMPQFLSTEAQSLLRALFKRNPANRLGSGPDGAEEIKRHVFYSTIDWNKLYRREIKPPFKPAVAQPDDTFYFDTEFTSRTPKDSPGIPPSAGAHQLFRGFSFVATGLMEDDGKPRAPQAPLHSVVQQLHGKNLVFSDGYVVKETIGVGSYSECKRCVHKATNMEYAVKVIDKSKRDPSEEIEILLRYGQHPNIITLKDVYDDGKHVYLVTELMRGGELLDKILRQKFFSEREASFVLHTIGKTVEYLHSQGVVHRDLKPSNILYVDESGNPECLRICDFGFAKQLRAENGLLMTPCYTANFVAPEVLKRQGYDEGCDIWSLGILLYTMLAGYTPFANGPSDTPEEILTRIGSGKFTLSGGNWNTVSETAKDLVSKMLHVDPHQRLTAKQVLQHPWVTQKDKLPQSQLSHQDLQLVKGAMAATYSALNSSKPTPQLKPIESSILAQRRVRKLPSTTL

[6] = target: Serine/threonine-protein kinase TAO2 (Homo sapiens, UniProt Q9UL54); assay: Inhibition of TAO2 in human HeLa cells lysate pre incubated for 15 mins followed by ATP acyl phosphate probe addition and measured after 10 mins by LC-MS/MS analysis; type: subcellular
Sequence of Serine/threonine-protein kinase TAO2 (Q9UL54 whole entry): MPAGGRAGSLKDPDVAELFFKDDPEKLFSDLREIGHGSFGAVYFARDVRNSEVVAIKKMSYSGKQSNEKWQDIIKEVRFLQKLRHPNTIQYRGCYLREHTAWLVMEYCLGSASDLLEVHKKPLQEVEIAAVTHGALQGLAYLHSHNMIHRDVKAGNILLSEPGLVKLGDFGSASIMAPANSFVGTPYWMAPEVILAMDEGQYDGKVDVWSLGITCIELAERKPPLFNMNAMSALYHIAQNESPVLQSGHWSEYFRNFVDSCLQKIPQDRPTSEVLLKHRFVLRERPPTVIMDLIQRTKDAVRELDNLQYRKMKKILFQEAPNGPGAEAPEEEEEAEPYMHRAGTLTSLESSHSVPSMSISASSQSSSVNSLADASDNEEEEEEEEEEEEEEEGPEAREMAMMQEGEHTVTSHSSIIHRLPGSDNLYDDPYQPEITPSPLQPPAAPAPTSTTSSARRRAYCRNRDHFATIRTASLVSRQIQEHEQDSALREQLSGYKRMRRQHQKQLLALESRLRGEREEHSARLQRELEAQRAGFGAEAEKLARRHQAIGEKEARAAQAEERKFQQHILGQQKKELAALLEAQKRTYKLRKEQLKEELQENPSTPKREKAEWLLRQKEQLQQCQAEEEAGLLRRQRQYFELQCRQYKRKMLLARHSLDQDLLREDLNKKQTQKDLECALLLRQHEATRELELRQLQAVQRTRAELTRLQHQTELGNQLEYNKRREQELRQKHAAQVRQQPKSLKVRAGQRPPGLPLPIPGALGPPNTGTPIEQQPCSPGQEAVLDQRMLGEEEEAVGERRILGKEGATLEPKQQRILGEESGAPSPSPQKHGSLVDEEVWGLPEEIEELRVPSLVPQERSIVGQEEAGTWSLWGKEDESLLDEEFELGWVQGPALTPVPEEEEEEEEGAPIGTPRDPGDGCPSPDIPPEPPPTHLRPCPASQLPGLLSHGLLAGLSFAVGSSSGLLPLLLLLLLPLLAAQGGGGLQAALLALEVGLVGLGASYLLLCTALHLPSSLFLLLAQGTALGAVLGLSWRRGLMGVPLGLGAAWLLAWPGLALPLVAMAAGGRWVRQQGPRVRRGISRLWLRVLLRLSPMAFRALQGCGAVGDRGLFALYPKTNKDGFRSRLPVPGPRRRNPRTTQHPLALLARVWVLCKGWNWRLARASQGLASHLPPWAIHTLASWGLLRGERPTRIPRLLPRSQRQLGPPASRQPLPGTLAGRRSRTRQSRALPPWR

AMPK alpha1/alpha2 = AMPK alpha1/alpha2 (Homo sapiens, UniProt P54646+Q13131); assay: Inhibition of AMPKalpha1/2 in human HeLa cells lysate pre incubated for 15 mins followed by ADP acyl phosphate probe addition and measured after 10 mins by LC-MS/MS analysis; type: subcellular
Procedure, shortened: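 HeLa cell lysates (5 mg/mL total protein) were preincubated with inhibitor at 0, 0.8, 2, 10 or 50 μM for 15 min. ATP or ADP acylphosphate probe was then added (5 μM final) for 10 min, and reactions were stopped with urea. Up to four fragment ions per kinase probe-peptide were quantified by targeted MS. % inhibition was taken relative to untreated lysate. Run in duplicate.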

[7] = target: Calcium/calmodulin-dependent protein kinase type II subunit gamma (Homo sapiens, UniProt Q13555); assay: Inhibition of CAMK2g in human HeLa cells lysate at 2 uM pre incubated for 15 mins followed by ATP acyl phosphate probe addition and measured after 10 mins by LC-MS/MS analysis relative to control; type: subcellular; conditions: time 25.0 min
Sequence of Calcium/calmodulin-dependent protein kinase type II subunit gamma (Q13555 whole entry, the tested form may be a part): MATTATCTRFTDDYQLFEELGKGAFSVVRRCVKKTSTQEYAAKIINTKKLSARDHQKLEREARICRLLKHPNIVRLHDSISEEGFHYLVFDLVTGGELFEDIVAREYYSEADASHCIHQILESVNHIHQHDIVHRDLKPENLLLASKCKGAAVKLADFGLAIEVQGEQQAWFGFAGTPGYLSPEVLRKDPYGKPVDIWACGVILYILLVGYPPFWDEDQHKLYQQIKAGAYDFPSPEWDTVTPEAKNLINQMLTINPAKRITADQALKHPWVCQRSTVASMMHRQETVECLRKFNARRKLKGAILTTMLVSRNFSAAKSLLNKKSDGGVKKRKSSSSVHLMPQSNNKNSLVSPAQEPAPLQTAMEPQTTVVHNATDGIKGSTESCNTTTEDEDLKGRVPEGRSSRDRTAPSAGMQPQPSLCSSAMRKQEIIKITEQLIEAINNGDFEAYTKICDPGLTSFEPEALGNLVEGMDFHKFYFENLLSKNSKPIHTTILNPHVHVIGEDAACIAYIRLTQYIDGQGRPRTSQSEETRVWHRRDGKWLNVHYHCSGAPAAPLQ
Procedure, shortened: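 KiNativ-type profiling in HeLa lysate (5 mg/mL total protein). Lysate preincubated 15 min with inhibitor at 50, 10, 2, 0.8 or 0 μM, then ATP or ADP acylphosphate probe added (5 μM final) for 10 min. Reaction stopped with urea and analysed by targeted MS, using up to four fragment ions per kinase peptide-probe conjugate. % inhibition calculated against untreated lysate. Duplicate reactions.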

[8] = Cmax in Sprague-Dawley rat at 1 mg/kg, iv measured up to 8 hrs by LC-MS/MS analysis; type: ADME, organism-based; conditions: in vivo
Insulin receptor = Insulin receptor (Homo sapiens, UniProt P06213); assay: Inhibition of INSR in human HeLa cells lysate at 50 uM pre incubated for 15 mins followed by ADP acyl phosphate probe addition and measured after 10 mins by LC-MS/MS analysis relative to control; type: subcellular; conditions: time 25.0 min
[9] = target: Serine/threonine-protein kinase tousled-like 2 (Homo sapiens, UniProt Q86UE8); assay: Inhibition of TLK2 in human HeLa cells lysate at 10 uM pre incubated for 15 mins followed by ADP acyl phosphate probe addition and measured after 10 mins by LC-MS/MS analysis relative to control; type: subcellular; conditions: time 25.0 min
[10] = target: T3, Serine/threonine-protein kinase ULK3 (Homo sapiens) (UniProt Q6PHR2); assay: Inhibition of ULK3 in human HeLa cells lysate at 50 uM pre incubated for 15 mins followed by ADP acyl phosphate probe addition and measured after 10 mins by LC-MS/MS analysis relative to control; type: subcellular; conditions: time 25.0 min
T3 sequence (whole entry): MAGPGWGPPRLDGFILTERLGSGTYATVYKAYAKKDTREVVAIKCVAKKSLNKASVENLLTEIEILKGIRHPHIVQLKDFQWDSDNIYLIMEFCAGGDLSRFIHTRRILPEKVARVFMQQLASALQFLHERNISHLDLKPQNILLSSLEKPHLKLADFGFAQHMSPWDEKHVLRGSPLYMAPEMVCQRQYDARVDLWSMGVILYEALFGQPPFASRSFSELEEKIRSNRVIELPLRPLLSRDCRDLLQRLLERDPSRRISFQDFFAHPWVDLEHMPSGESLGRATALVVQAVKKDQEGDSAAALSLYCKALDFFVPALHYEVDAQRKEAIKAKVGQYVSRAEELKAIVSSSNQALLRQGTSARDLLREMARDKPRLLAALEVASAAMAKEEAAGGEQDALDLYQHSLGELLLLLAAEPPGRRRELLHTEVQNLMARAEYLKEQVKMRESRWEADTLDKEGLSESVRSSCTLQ

[11] = target: Ribosomal protein S6 kinase alpha-5 (Homo sapiens, UniProt O75582); assay: Inhibition of MSK1 domain 1 K1 site in human HeLa cells lysate at 10 uM pre incubated for 15 mins followed by ADP acyl phosphate probe addition and measured after 10 mins by LC-MS/MS analysis relative to control; type: subcellular; conditions: time 25.0 min
Sequence of Ribosomal protein S6 kinase alpha-5 (O75582 whole entry, looked up, the tested form may be a part): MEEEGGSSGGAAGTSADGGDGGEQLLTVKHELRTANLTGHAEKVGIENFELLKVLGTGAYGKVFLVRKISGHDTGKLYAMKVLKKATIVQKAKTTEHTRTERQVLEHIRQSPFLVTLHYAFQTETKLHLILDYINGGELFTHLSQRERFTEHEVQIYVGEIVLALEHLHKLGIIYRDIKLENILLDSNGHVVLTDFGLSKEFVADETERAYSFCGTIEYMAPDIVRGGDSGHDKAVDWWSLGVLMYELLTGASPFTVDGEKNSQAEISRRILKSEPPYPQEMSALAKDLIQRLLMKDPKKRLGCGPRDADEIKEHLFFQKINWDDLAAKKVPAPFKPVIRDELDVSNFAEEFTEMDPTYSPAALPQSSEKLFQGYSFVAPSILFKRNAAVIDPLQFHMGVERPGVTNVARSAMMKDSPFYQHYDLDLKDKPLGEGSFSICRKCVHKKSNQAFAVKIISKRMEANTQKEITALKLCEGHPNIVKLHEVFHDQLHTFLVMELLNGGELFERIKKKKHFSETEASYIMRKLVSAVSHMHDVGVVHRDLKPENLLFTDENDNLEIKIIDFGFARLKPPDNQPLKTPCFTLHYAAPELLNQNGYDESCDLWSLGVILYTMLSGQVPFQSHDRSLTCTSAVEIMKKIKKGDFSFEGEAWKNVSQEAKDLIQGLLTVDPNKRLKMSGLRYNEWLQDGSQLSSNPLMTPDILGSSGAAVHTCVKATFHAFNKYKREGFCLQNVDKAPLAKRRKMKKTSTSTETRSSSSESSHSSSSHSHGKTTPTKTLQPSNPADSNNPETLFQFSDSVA

CCOc1cc(N2CCC(O)CC2)ccc1Nc1ncc2c(n1)N(C)c1ccccc1C(=O)N2C
inhibition [1]: 38%
inhibition [2]: 15.7%
IC50 [3]: > 50 µM
IC50 [4]: > 50 µM
inhibition [5]: 7.2%
inhibition (RPS6KA1/RPS6KA2/RPS6KA3): -7.4%
IC50 [6]: > 50 µM
IC50 (AMPK alpha1/alpha2): > 50 µM
inhibition [7]: 3%
Cmax [8]: 927 nM
inhibition (Insulin receptor): -6.5%
inhibition [9]: 0.4%
inhibition [10]: 19.4%
inhibition [11]: 1.8%
